Measurements taken from ChEMBL document CHEMBL3120083, “Discovery of N-[4-[6-tert-butyl-5-methoxy-8-(6-methoxy-2-oxo-1H-pyridin-3-yl)-3-quinolyl]phenyl]methanesulfonamide (RG7109), a potent inhibitor of the hepatitis C virus NS5B polymerase” (J Med Chem, 2014).
In brackets after ≈: the same amount, converted by molar mass. One block for each molecule: values may come before it.

Experiments:
Hepatitis C virus [1] = assay: Antiviral activity against Hepatitis C virus genotype 1b Con1 infected in human 2209-23 cells after 72 hrs by luciferase reporter gene assay in presence of 40% human serum; assay type: functional, organism-based, Hepacivirus hominis; conditions: isolate Con1, 2209-23, 72 h
Hepatitis C virus [2] = assay: Antiviral activity against Hepatitis C virus genotype 1a H77 infected in human 2209-23 cells after 72 hrs by luciferase reporter gene assay; assay type: functional, organism-based, Hepacivirus hominis; conditions: genotype 1a H77, 2209-23, 72 h
Hepatocyte [3] = assay: Intrinsic clearance in human hepatocytes assessed per 10^6 cells; assay type: ADME, cell-based
Summary of the method: (§1)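 Suspended hepatocytes (about 1.0×10^6 cells/mL) in Williams' medium E with glutamine, antibiotics, insulin, dexamethasone and 10% FCS, 37 °C, 5% CO2, shaken at 900 rpm. Compound at 0.1–10.0 μM. Stopped with methanol plus internal standard at 2–180 min. Parent remaining by LC/MS/MS peak area ratio, in duplicate.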

[4] = Ratio of EC50 for Hepatitis C virus genotype 1a H77 to EC50 for Hepatitis C virus genotype 1b Con1; assay type: functional
Hepatitis C virus [5] = assay: Antiviral activity against Hepatitis C virus genotype 1b Con1 infected in human 2209-23 cells after 72 hrs by luciferase reporter gene assay; assay type: functional, organism-based, Hepacivirus hominis; conditions: isolate Con1, 2209-23, 72 h
Summary of the method: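 Stable GT-1b Con1 subgenomic replicon cell line expressing a renilla luciferase reporter, used as the readout of inhibition. EC50 from luciferase signal, n 2.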

Hepatitis C virus [6] = assay: Antiviral activity against Hepatitis C virus genotype 1a H77 infected in human 2209-23 cells after 72 hrs by luciferase reporter gene assay in presence of 40% human serum; assay type: functional, organism-based, Hepacivirus hominis; conditions: genotype 1a H77, 2209-23, 72 h
Hepatitis C virus [7] = assay: Ratio of EC50 for Hepatitis C virus genotype 1a H77 in presence of human serum to EC50 for Hepatitis C virus genotype 1a H77; assay type: functional, Hepacivirus hominis
Hepatitis C virus [8] = assay: Ratio of EC50 for Hepatitis C virus genotype 1b Con1 in presence of human serum to EC50 for Hepatitis C virus genotype 1b Con1; assay type: functional, Hepacivirus hominis, isolate Con1
Hepatocyte [9] = assay: Intrinsic clearance in rat hepatocytes assessed per 10^6 cells; assay type: ADME, cell-based; summary of the method: as §1
[10] = Thermodynamic solubility of the compound; assay type: physicochemical; conditions: read-out: Therm_solubility
[11] = Inhibition of N-terminal 6xHis-tagged Hepatitis C virus genotype 1b Con1 NS5B polymerase containing 21-amino acid deletion at C-terminus expressed in Escherichia coli using radiolabeled UTP as substrate after 2 hrs by scintillation counting analysis; design: species or system Hepatitis C virus (isolate Con1)
Summary of the method: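 GT-1b Con1 NS5B polymerase (NS5B570n-Con1) activity assay run with RNA template at 3 nM and enzyme at 3 nM. IC50 reported in nM.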

SMILES: COc1c(C(C)(C)C)cc(-n2ccc(=O)[nH]c2=O)c2ncc(-c3ccc(NS(C)(=O)=O)cc3)cc12
EC50 (Hepatitis C virus [1]): 5.6 nM
EC90 (Hepatitis C virus [1]): 29 nM
EC50 (Hepatitis C virus [2]): 7.2 nM
CLH (Hepatocyte [3]): 7.9 uL/min/10^6 cells
Ratio EC50 [4]: 2.2
EC50 (Hepatitis C virus [5]): 3.2 nM
EC50 (Hepatitis C virus [6]): 16 nM
EC90 (Hepatitis C virus [6]): 123 nM
Ratio EC50 (Hepatitis C virus [7]): 1.7
Ratio EC50 (Hepatitis C virus [8]): 1.7
CLH (Hepatocyte [9]): 20 uL/min/10^6 cells

SMILES: COc1c(C(C)(C)C)cc(-c2ccc(C)[nH]c2=O)c2ncc(CCCCNS(C)(=O)=O)cc12
EC50 (Hepatitis C virus [2]): > 1000 nM
solubility thermodynamic [10]: 168 µg/mL (≈ 356 µM)

SMILES: COc1c(C(C)(C)C)cc(-c2ccc[nH]c2=O)c2ncc(N3CC(CNS(C)(=O)=O)C3)cc12
EC50 (Hepatitis C virus [2]): 532 nM
IC50 [11]: 3.5 nM

SMILES: CC(C)(C)c1nc(-n2ccc(=O)[nH]c2=O)c2ccc(-c3ccc(NS(C)(=O)=O)cc3)cc2n1
EC50 (Hepatitis C virus [2]): 17 nM

SMILES: COc1c(CC(F)(F)F)cc(-n2ccc(=O)[nH]c2=O)c2ncc(-c3ccc(NS(C)(=O)=O)cc3)cc12
EC50 (Hepatitis C virus [2]): 839 nM
CLH (Hepatocyte [3]): 0.8 uL/min/10^6 cells
EC50 (Hepatitis C virus [5]): 119 nM
CLH (Hepatocyte [9]): 3.7 uL/min/10^6 cells

Second part, led by results:

EC50 (Hepatitis C virus [1]): 11 nM
EC90 (Hepatitis C virus [1]): 47 nM
EC50 (Hepatitis C virus [2]): 5.2 nM
EC50 (Hepatitis C virus [5]): 3.1 nM
EC50 (Hepatitis C virus [6]): 4 nM
EC90 (Hepatitis C virus [6]): 25 nM
SMILES: COc1c(C(C)(C)C)cc(-c2ccc[nH]c2=O)c2ncc(-c3ccc(NS(C)(=O)=O)cc3)cc12
Ratio EC50 [4]: 1.7
Ratio EC50 (Hepatitis C virus [7]): 0.8
Ratio EC50 (Hepatitis C virus [8]): 0.8

EC50 (Hepatitis C virus [2]): 64 nM
EC50 (Hepatitis C virus [5]): 20 nM
SMILES: COc1c(C(C)(C)C)cc(N2CCCNC2=O)c2ncc(-c3ccc(NS(C)(=O)=O)cc3)cc12

EC50 (Hepatitis C virus [2]): 83 nM
EC50 (Hepatitis C virus [5]): 12 nM
SMILES: COc1c(C(C)(C)C)cc(-n2ccc(=O)[nH]c2=O)c2ccc(-c3ccc(NS(C)(=O)=O)cc3)nc12

EC50 (Hepatitis C virus [2]): 4.2 nM
EC50 (Hepatitis C virus [5]): 2 nM
SMILES: COc1c(C(C)(C)C)cc(-c2ccc(C)[nH]c2=O)c2ncc(-c3ccc(NS(C)(=O)=O)cc3)cc12

EC50 (Hepatitis C virus [1]): 3.5 nM
EC90 (Hepatitis C virus [1]): 20 nM
EC50 (Hepatitis C virus [2]): 4.6 nM
EC50 (Hepatitis C virus [5]): 3.2 nM
EC50 (Hepatitis C virus [6]): 10 nM
EC90 (Hepatitis C virus [6]): 48 nM
SMILES: COc1c(C(C)(C)C)cc(N2CCC(=O)NC2=O)c2ncc(-c3ccc(NS(C)(=O)=O)cc3)cc12
Ratio EC50 [4]: 1.4
Ratio EC50 (Hepatitis C virus [7]): 1.7
Ratio EC50 (Hepatitis C virus [8]): 1.7

EC50 (Hepatitis C virus [2]): 3.8 nM
EC50 (Hepatitis C virus [5]): 3.5 nM
SMILES: COc1c(C(C)(C)C)cc(-c2cc(F)c[nH]c2=O)c2ncc(-c3ccc(NS(C)(=O)=O)cc3)cc12
